The text below walks through data of ChEMBL document CHEMBL4145521, “Regioselective synthesis of 3,4-diaryl-5-unsubstituted isoxazoles, analogues of natural cytostatic combretastatin A4” (Eur J Med Chem, 2018).

Data set [1] relates to Paracentrotus lividus. Description: Antimitotic activity against Paracentrotus lividus embryo assessed as cleavage arrest measured at 5.5 hrs post fertilization by light microscopy. In kind it is functional. Summed up:
(§1)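 Sea urchin eggs were fertilized with diluted sperm and cultured at room temperature in filtered seawater with paddle agitation (60 rpm), at up to 2000 embryos/mL. The effective threshold concentration causing cleavage alteration, death before hatching or full mitotic arrest was scored in duplicate.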

Data set [2] deals with Paracentrotus lividus. In words: Antimitotic activity against Paracentrotus lividus embryo assessed as cleavage alteration measured at 2.5 hrs post fertilization by light microscopy. In kind it is functional. Summed up:
as §1

The subject of data set [3] is Paracentrotus lividus. In words: Toxicity in Paracentrotus lividus embryo assessed as embryo destruction at 2 to 4 uM by light microscopy. In kind it is organism-based. As to conditions: in vivo.
Data set [4] concerns Paracentrotus lividus. In words: Antimitotic activity against Paracentrotus lividus embryo assessed as embryo spinning after 15 mins to 20 hrs by light microscopy. In kind it is functional. Summed up: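 Free-swimming blastulae from the same culture were used just after hatching (8–10 h post-fertilization). They were kept in filtered seawater at room temperature and exposed to 2-fold decreasing concentrations. Spinning at the well bottom instead of forward swimming was monitored from 15 min to 20 h under light microscopy. The effective threshold concentration was recorded from duplicates.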

The test system of data set [5] is Paracentrotus lividus. Description: Toxicity in Paracentrotus lividus embryo assessed as embryo death at 2 to 4 uM by light microscopy. In kind it is organism-based. The following applies: in vivo.

`COc1ccc(/C(=C/c2cccs2)[N+](=O)[O-])cc1`: the values for the EC in the data set on Paracentrotus lividus [1], in the data set on Paracentrotus lividus [2] and in the data set with Paracentrotus lividus [4] were 2 µM, 0.2 µM and 2 µM, respectively. The Activity entry with Paracentrotus lividus [3] and in the data set with Paracentrotus lividus [5] was “Toxic” in each case.
Turning to `COc1ccc(-c2noc(C(=O)O)c2-c2cc(OC)cc(OC)c2)cc1`, the EC was above 40 µM in the data set with Paracentrotus lividus [1], 20 µM in the data set on Paracentrotus lividus [2] and above 40 µM in the data set with Paracentrotus lividus [4].
For `COc1ccc(-c2nocc2-c2ccc([N+](=O)[O-])cc2)cc1`, the EC in the data set with Paracentrotus lividus [1], in the data set on Paracentrotus lividus [2] and in the data set on Paracentrotus lividus [4] was above 4 µM each time.
Turning to `CCOC(=O)C1O[N+]([O-])=C(c2ccc(OC)cc2)C1c1ccc(Cl)cc1` (centres undefined), the EC with Paracentrotus lividus [1], in the data set on Paracentrotus lividus [2] and with Paracentrotus lividus [4] was above 4 µM throughout.
As for `COc1ccc(-c2noc(C(=O)O)c2-c2ccc(Cl)cc2)cc1`, the EC in the data set with Paracentrotus lividus [1], in the data set on Paracentrotus lividus [2] and in the data set with Paracentrotus lividus [4] was above 4 µM throughout.
With `COc1ccc(-c2nocc2-c2cccs2)cc1`, the EC in the data set with Paracentrotus lividus [1] is above 4 µM; in the data set with Paracentrotus lividus [2], 0.5 µM; in the data set with Paracentrotus lividus [4], above 4 µM.
On to `COc1ccc(/C(=C/c2cc(OC)c(OC)c(OC)c2)[N+](=O)[O-])cc1`, for which the figures for the EC in the data set on Paracentrotus lividus [1], with Paracentrotus lividus [2] and with Paracentrotus lividus [4] were 4 µM, 1 µM and above 4 µM, respectively. Moreover, the Activity entry with Paracentrotus lividus [3] and in the data set with Paracentrotus lividus [5] was “Toxic” in each case.
Consider `COc1ccc(-c2conc2-c2ccccc2)cc1`, for which the EC with Paracentrotus lividus [1] was 0.05 µM; in the data set with Paracentrotus lividus [2] it was 0.005 µM; in the data set on Paracentrotus lividus [4] it was 0.1 µM.
Regarding `COc1ccc(-c2nocc2-c2ccc(Cl)cc2)cc1`, the EC with Paracentrotus lividus [1], in the data set on Paracentrotus lividus [2] and in the data set with Paracentrotus lividus [4] was above 4 µM each time.
As to `COc1ccc(/C(=C/c2cnn(C)c2)[N+](=O)[O-])cc1`, the EC with Paracentrotus lividus [1] is above 4 µM; in the data set on Paracentrotus lividus [2] it was 2 µM; in the data set with Paracentrotus lividus [4] it was above 4 µM.
Regarding `COc1cc(-c2conc2-c2ccccc2)c(OC)c2c1OCO2`, the EC is above 4 µM in the data set on Paracentrotus lividus [1], 2 µM with Paracentrotus lividus [2] and above 4 µM in the data set on Paracentrotus lividus [4].
On to `COc1cc(-c2conc2-c2ccccc2)cc(OC)c1OC`, for which the EC with Paracentrotus lividus [1] is above 4 µM; in the data set on Paracentrotus lividus [2], 4 µM; in the data set with Paracentrotus lividus [4], above 4 µM.
As for `COc1ccc(-c2nocc2-c2cccc(OC)c2)cc1`, the EC was 4 µM in the data set with Paracentrotus lividus [1], 0.52 µM in the data set on Paracentrotus lividus [2] and above 10 µM with Paracentrotus lividus [4].
For `CCOC(=O)C1O[N+]([O-])=C(c2ccc(OC)cc2)C1c1cc(OC)cc(OC)c1` (centres undefined), in that order: above 4 µM, above 4 µM and above 4 µM.
`COc1ccc(/C=C\c2cc(OC)c(OC)c(OC)c2)cc1O` [COMBRETASTATIN A4]: the EC came to 0.01 µM with Paracentrotus lividus [1], 0.002 µM with Paracentrotus lividus [2] and 0.05 µM with Paracentrotus lividus [4].
`CCOC(=O)C1O[N+]([O-])=C(c2ccccc2)C1c1cc(OC)c2c(c1OC)OCO2` (centres undefined): the EC in the data set on Paracentrotus lividus [1], in the data set on Paracentrotus lividus [2] and with Paracentrotus lividus [4] was above 4 µM in each case.
For `COc1ccc(-c2noc(C(=O)O)c2-c2cc(OC)c(OC)c(OC)c2)cc1`, the EC in the data set with Paracentrotus lividus [1] was 2 µM; in the data set with Paracentrotus lividus [2] it was 0.2 µM; with Paracentrotus lividus [4], above 5 µM.
Consider `COc1ccc(/C=C(/c2ccccc2)[N+](=O)[O-])cc1`, for which the results for the EC in the data set with Paracentrotus lividus [1], with Paracentrotus lividus [2] and in the data set on Paracentrotus lividus [4] were 4 µM, 2 µM and 4 µM, respectively.
`COc1cc(-c2c(-c3ccccc3)noc2C(=O)O)c(OC)c2c1OCO2`: the EC in the data set with Paracentrotus lividus [1], with Paracentrotus lividus [2] and in the data set with Paracentrotus lividus [4] was above 4 µM throughout.
Regarding `CCOC(=O)C1O[N+]([O-])=C(c2ccc(OC)cc2)C1c1cc(OC)c(OC)c(OC)c1` (centres undefined), the EC in the data set with Paracentrotus lividus [1], with Paracentrotus lividus [2] and in the data set with Paracentrotus lividus [4] was above 4 µM in each case.
For the compound `COc1ccc(-c2nocc2-c2cnn(C)c2)cc1`, the EC in the data set on Paracentrotus lividus [1], in the data set with Paracentrotus lividus [2] and with Paracentrotus lividus [4] was above 4 µM in each case.
With `COc1ccc(-c2nocc2-c2cc(OC)cc(OC)c2)cc1`, the EC was 2 µM with Paracentrotus lividus [1], 0.2 µM in the data set on Paracentrotus lividus [2] and above 10 µM with Paracentrotus lividus [4].
For `COc1ccc(-c2noc(C(=O)O)c2-c2cccc(OC)c2)cc1`, in that order: above 4 µM, above 4 µM and above 4 µM.
As to `CCOC(=O)C1O[N+]([O-])=C(c2ccc(OC)cc2)C1c1cccc(OC)c1` (centres undefined), the EC in the data set on Paracentrotus lividus [1] is above 4 µM; in the data set on Paracentrotus lividus [2], 4 µM; in the data set with Paracentrotus lividus [4] it was above 4 µM.
As to `CCOC(=O)C1O[N+]([O-])=C(c2ccc(OC)cc2)C1c1ccc([N+](=O)[O-])cc1` (centres undefined), the EC in the data set with Paracentrotus lividus [1], with Paracentrotus lividus [2] and in the data set on Paracentrotus lividus [4] was above 4 µM in each case.
Consider `COc1cc(/C=C(/c2ccccc2)[N+](=O)[O-])c(OC)c2c1OCO2`, for which the EC in the data set on Paracentrotus lividus [1] is 4 µM; in the data set on Paracentrotus lividus [2] it was 2 µM; with Paracentrotus lividus [4], 1 µM. The Activity result with Paracentrotus lividus [3] and in the data set with Paracentrotus lividus [5] was “Toxic” throughout.
